Reference: article PMC6001651 (International Journal of Biological Sciences, 2018)
Where no end group is shown, it is not given here.

Columns and labels:
[1] = tested on: biofilm formation by S. aureus and P. aeruginosa; assay type: cell-based
P. aeruginosa biofilm = assay type: cell-based
S. aureus biofilm = assay type: cell-based
S. aureus (NCTC 10788) = assay: Antimicrobial assay; assay type: cell-based
Outline: (§1)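 Each organism was grown in Mueller-Hinton broth, and 10^5 CFU/mL were exposed to test compound at 1–512 μM in two-fold dilutions. Plates were incubated at 37 °C in humidified air for 16–24 h. For MBC, 20 µL from each well was plated on Mueller-Hinton agar. MBC was the lowest concentration giving no colonies.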

E. coli (NCTC 10418) = assay: Antimicrobial assay; assay type: cell-based
Outline: as §1

[2] = tested on: five diverse human cancer cell lines; assay: MTT anti-cancer assay, summary over five cancer cell lines; assay type: cell-based; conditions: read-out: IC50s over the cancer cell lines
Outline: (§2)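 Cells were seeded at 5000/well, grown 24 h at 37 °C in 5% CO2, then serum-starved for 6 h. Test compound at ten-fold concentrations from 10^-4 to 10^-9 M in serum-free medium was added for 24 h. MTT (5 mg/ml solution) was added for 4–6 h, formazan was dissolved in DMSO and OD was read at 550 nm. IC50 came from normalised curves; three independent experiments, mean ± s.d.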

[3] = tested on: human prostate carcinoma PC-3; assay: MTT anti-cancer assay; assay type: cell-based; conditions: PC-3, 24 h
Outline: as §2

melanocyte MDA-MB-435S = assay: MTT anti-cancer assay; assay type: cell-based, human; conditions: MBD-MB-435S, 24 h
Outline: as §2

[4] = tested on: non-small cell lung cancer H157; assay: MTT anti-cancer assay; assay type: cell-based, human; conditions: H157, 24 h
Outline: as §2

E. faecalis (NCTC 12697) = assay: Antimicrobial assay; assay type: cell-based
Outline: as §1

[5] = tested on: normal human microvessel endothelial cells HMEC-1; assay: MTT assay on normal cells; assay type: cell-based
Outline: as §2

[6] = tested on: human glioblastoma astrocytoma U251MG; assay: MTT anti-cancer assay; assay type: cell-based; conditions: U251-MG, 24 h
Outline: as §2

[7] = tested on: human breast cancer MCF-7; assay: MTT anti-cancer assay; assay type: cell-based; conditions: MCF-7, 24 h
Outline: as §2

C. albicans (NCTC 1467) = assay: Antimicrobial assay; assay type: cell-based
Outline: as §1

[8] = tested on: all the microorganisms that we examined; assay: Antimicrobial assays, summary over all microorganisms examined; assay type: cell-based
Outline: as §1

[9] = tested on: methicillin-resistant S. aureus (MRSA; ATCC 12493); assay: Antimicrobial assay; assay type: cell-based
Outline: as §1

Circular dichroism = assay type: physicochemical; conditions: 100 µM peptide, 20 °C
Outline: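 Test compound at 100 µM was dissolved in 10 mM ammonium acetate or in 50% TFE (v/v in 10 mM ammonium acetate) and read in a 1-mm cuvette. Spectra covered 190–260 nm at 20 °C, with three accumulations, 200 nm/min scan speed, 1 nm bandwidth and 0.5 nm data pitch. % α-helix was estimated by K2D on DichroWeb.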

Haemolysis assay = assay type: cell-based; conditions: horse erythrocytes, 2% suspension
Outline: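 A 2% horse erythrocyte suspension in PBS was incubated with test compound at 1–512 μM for 2 h at 37 °C, with PBS and 1% Triton X-100 as controls. After centrifugation at 900× g for 5 min, supernatant absorbance was read at 550 nm. HC50 was calculated from normalised curves.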

[10] = tested on: P. aeruginosa (ATCC 27853); assay: Antimicrobial assay; assay type: cell-based
Outline: as §1

Stability in serum = assay type: in vitro ADME; conditions: 10% FBS in RPMI-1640, 37 °C
Outline: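 Test compound at 50 μM was incubated in RPMI-1640 with 10% FBS at 37 °C for 24 h. Every 4 h, an aliquot was mixed with two volumes of 96% ethanol, held at 4 °C for 15 min and spun at 18,000× g for 2 min. Supernatants were analysed by RP-HPLC and MALDI-TOF. % remaining was the peak area relative to a serum-free stock; three independent experiments, mean ± s.d.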

RKKRRQRRRLNLKALLAVAKKIL-NH2 [tMP-C]
maximum MBIC [1]: 32 µM
MBIC (P. aeruginosa biofilm; P. aeruginosa biofilm formation): 8 µM
MBEC (P. aeruginosa biofilm; P. aeruginosa existing biofilm): 128 µM
MBIC (S. aureus biofilm; S. aureus biofilm formation): 32 µM
MBEC (S. aureus biofilm; S. aureus existing biofilm): 256 µM
MBC (S. aureus (NCTC 10788)): 4 µM
MIC (S. aureus (NCTC 10788)): 4 µM
MBC (E. coli (NCTC 10418)): 2 µM
MIC (E. coli (NCTC 10418)): 2 µM
IC50 [2]: < 4 µM
IC50 [3]: 3.86 µM
IC50 (melanocyte MDA-MB-435S): 3.86 µM
IC50 [4]: 2.79 µM
MBC (E. faecalis (NCTC 12697)): 16 µM
MIC (E. faecalis (NCTC 12697)): 8 µM
inhibitory effect ([5]; HMEC-1, concentration of 10 µM): 60%
IC50 ([5]; HMEC-1 normal cells, 24 h, MTT): 9.18 µM
IC50 [6]: 3.36 µM
IC50 [7]: 3.7 µM
MBC (C. albicans (NCTC 1467)): 2 µM
MIC (C. albicans (NCTC 1467)): 2 µM
MIC and MBC values [8]: at most 16 µM
MBC [9]: 8 µM
MIC [9]: 4 µM
% α-helix 10 mM NH4AC (Circular dichroism; 10 mM NH4AC buffer): 9%
% α-helix 50% TFE (v/v) (Circular dichroism; 50% TFE in 10 mM NH4AC): 28%
HC50 at 2 h (Haemolysis assay): 77.9 µM
MBC [10]: 4 µM
MIC [10]: 4 µM
serum stability (in words) (Stability in serum): poor serum stability
